Measurements from PubChem BioAssay.
Activity calls are given as the source filed them.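 The calls were made as follows, unless noted: active = inhibition of the reporter signal at or above 50%; inactive = inhibition below 50%.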

Columns and labels:
[1] = inhibitors of TNFa-induced NFkB p65 translocation, primary screen, imaging, HUVEC, MLSMR starter and 10KST1 sets (AID 438;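 active = inhibition above 20% together with a positive visual image hit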;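 also: compound added about 3h40 before a 20 min TNFalpha stimulation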;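 as to inhibition: signal is the nuclear over cytoplasmic p65 intensity ratio per well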); settings: HUVEC TNFa-induced p65 nuclear translocation; cell count: measured here: nuclei count (cytotoxicity indicator), at 2.08 µM; inhibition: at 2 µM, stronger effect = higher value, 0% TNFa-plus-vehicle, 100% no-TNFa wells
[2] = inhibitors of mutant huntingtin aggregation, primary screen, imaging, exon1htt(103Q)mCFP cells, high-content imaging (AID 483;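 active = visual image review flags a hit and inhibition of aggregation exceeds 20%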;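 also: compound exposure lasted 3 days before fixation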;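 as to nuclei count: percent of the per-plate median nuclei count of sample wells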); settings: exon1htt(103Q)mCFP cell line, aggregate imaging, at 2 µM; inhibition of aggregation: stronger effect = higher value; nuclei count: measured here: cell count, toxicity
[3] = inhibitors of E-selectin induction by TNFa, primary screen, imaging, HUVEC, immunofluorescence, MLSMR starter and 10KST1 sets (AID 487;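 active = visually confirmed hit in the image check and inhibition above 20%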;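 as to inhibition: signal is fraction of cell area covered by stained E-selectin grains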;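 as to nuclei count: 100% = median nuclei count of all wells on the same plate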); settings: HUVEC TNFalpha-induced E-selectin immunofluorescence imaging, at 2 µM; inhibition: stronger effect = higher value; nuclei count: measured here: cell number, toxicity
[4] = biological target: Voltage-gated potassium channel subunit beta-2 (Rattus norvegicus) (UniProt P62483); assay: KvBeta enzyme negative modulators, primary screen, biochemical, NADPH fluorescence (AID 622;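 active = fluorescence slope higher than the sample average by over 3 SD, cut at about -0.22 in these data, passing the limit was not always enough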;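 also: slope of raw intensity against log time taken from 70 to 1610 s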); settings: recombinant KvBeta, 4-cyanobenzaldehyde reduction, at 10 µM, stronger effect = higher value
[5] = biological target: Voltage-gated potassium channel subunit beta-2 (Rattus norvegicus) (UniProt P62483); assay: KvBeta positive modulators, primary screen, biochemical, NADPH fluorescence (AID 623;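 active = NADPH fluorescence slope more negative than the mean of all samples by about 3 SD, 99.7% confidence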;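 also: fluorescence intensity change per second fitted from 20 to 320 s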); settings: Recombinant KvBeta, NADPH fluorescence decrease slope, 10 min; at 10 µM; stronger effect = lower value
[6] = biological target: Alpha-2C adrenergic receptor (Homo sapiens) (UniProt P18825); assay: modulators of alpha2C/GIRK thallium flux, primary screen, cell-based, HEK293 alpha2C/GIRK1/2 (AID 624;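 active = fluorescence slope after compound addition differing from the mean of all screened samples at 99.7% confidence, in either direction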;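 also: slope of fluorescence ratio to pre-addition baseline per second over 15 to 24 s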); settings: thallium flux BTC fluorescence, at 10 µM, actives lie on both sides
[7] = inhibitors of larval lipid processing in zebrafish, primary screen, whole organism, PED6 fluorescence, gall bladder and intestine (AID 686;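 active = a full or partial loss of lipid-probe fluorescence in the fish gall bladder, intestine or both, judged by eye; inactive = no fluorescence loss, or compound toxic to the fish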;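 also: larvae 5 to 7 days old with five fish per well; signal comes from phospholipase A2 cleavage of quenched PED6 carried via bile; overnight exposure to compound and PED6 before scoring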); settings: Zebrafish larvae PED6 lipid processing, fluorescence scoring; screened at 20 µM (by protocol)
Procedure, shortened: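 system = live zebrafish larvae aged 5-7 days, whole organism | probe or stimulus = ingested quenched lipid PED6 at 100 nM | doses = 20 µM single dose | timing = overnight exposure | detection = fluorescence microscopy with visual scoring of gall bladder and intestine | read-out = visual per-well fluorescence inhibition score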

[8] = inhibitors of Sendai virus-induced IRF3 signaling, primary screen, TLR/RLR signaling modifier project, cell-based, Sendai virus stimulus, luciferase, 10K MLSCN set (AID 602276;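 active = inhibition at or above 50% at 10 µM; inactive = inhibition below 50%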;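 also: firefly luciferase from ISG56 promoter only with Renilla not read in this screen; 0% = Sendai virus plus DMSO and 100% = medium plus DMSO without virus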); settings: HEK293 RL24 IRF3 luciferase reporter, at 10 µM, stronger effect = higher value
[9] = inhibitors of poly I:C-induced TLR3 signaling, primary screen, cell-based, poly I:C stimulus, luciferase, 10K MLSCN set (AID 602277); settings: HEK293-TLR3 RL24 IRF3 luciferase reporter, at 10 µM, stronger effect = higher value

Chain of Voltage-gated potassium channel subunit beta-2 (Rattus norvegicus) (P62483 whole entry, looked up): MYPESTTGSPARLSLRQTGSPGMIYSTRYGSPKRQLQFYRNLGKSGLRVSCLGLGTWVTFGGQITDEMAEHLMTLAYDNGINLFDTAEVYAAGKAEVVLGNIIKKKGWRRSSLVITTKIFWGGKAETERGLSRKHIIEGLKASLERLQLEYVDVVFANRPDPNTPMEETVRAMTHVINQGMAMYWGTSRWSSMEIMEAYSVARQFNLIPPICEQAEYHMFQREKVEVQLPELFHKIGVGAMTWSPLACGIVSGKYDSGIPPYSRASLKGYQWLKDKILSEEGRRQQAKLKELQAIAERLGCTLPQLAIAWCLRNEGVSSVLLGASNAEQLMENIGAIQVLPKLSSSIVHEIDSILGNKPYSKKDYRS
Chain of Alpha-2C adrenergic receptor (Homo sapiens) (P18825 whole entry, looked up): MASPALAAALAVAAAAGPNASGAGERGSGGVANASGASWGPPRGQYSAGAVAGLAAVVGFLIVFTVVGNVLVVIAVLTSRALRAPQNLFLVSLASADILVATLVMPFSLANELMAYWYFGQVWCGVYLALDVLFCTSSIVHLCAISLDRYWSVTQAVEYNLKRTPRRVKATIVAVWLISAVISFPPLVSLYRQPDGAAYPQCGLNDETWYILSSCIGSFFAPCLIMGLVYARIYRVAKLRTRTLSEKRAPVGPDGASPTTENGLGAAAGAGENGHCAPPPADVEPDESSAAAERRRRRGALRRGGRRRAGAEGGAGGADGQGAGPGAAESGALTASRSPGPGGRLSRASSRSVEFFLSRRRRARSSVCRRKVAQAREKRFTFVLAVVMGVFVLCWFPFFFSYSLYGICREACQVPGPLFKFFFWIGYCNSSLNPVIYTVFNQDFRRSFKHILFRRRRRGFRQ

Structure (SMILES)	cell count [1]	inhibition [1]	inhibition of aggregation [2]	nuclei count [2] [%]	inhibition [3]	nuclei count [3] [%]	fluorescence slope [4]	NADPH fluorescence slope [5]	slope [6]	outcome [7]	inhibition [8]	inhibition [9]
O=C(Nc1ccc2c(c1)OCO2)N1CCN(c2ncccn2)CC1	342	10.3% (inactive)	-5.6% (inactive)	107	-38.9% (inactive)	118	-0.421 (inactive)	-3.9e-06 (inactive)	0.00535 (inactive)	inactive	-23.4% (inactive)	-41.5% (inactive)
CC1CCCC(C)N1CCNC(=O)C1CCN(S(=O)(=O)N2CCCCC2)CC1 (centres undefined)	383	4.2% (inactive)	17.2% (inactive)	104	-93.7% (inactive)	115	-0.384 (inactive)	1.9e-05 (inactive)	0.00471 (inactive)	inactive	-6.08% (inactive)	-0.147% (inactive)
CCOC(=O)c1ccc(CNC(=O)C(Cc2c[nH]c3ccccc23)NC(C)=O)o1 (centres undefined)	444	-0.3% (inactive)	-11.1% (inactive)	122	-52.8% (inactive)	167	-0.369 (inactive)	-4.9e-06 (inactive)	0.00652 (inactive)	inactive	17% (inactive)	29.3% (inactive)
c1ccc(OCCCn2nnc(-c3ccncc3)n2)cc1	604	-9.9% (inactive)	2.3% (inactive)	91.9	-57.3% (inactive)	114	-0.454 (inactive)	-2.7e-05 (inactive)	0.00445 (inactive)	inactive	13.2% (inactive)	-7.55% (inactive)
COCCNC(=O)NC(=O)COC(=O)Cc1ccc2c(c1)OCCO2	376	5.1% (inactive)	-11.9% (inactive)	109	-127% (inactive)	110	-0.418 (inactive)	-6.4e-05 (inactive)	0.00538 (inactive)	inactive	17% (inactive)	16.3% (inactive)
CC(C)(C)C(=O)OCC1OC(n2cnc(C(N)=O)n2)C(O)C1O (centres undefined)	468	-8.7% (inactive)	7.9% (inactive)	88.9	49.3% (inactive)	88	-0.382 (inactive)	8.9e-07 (inactive)	0.00529 (inactive)	inactive	5.04% (inactive)	4.14% (inactive)
Cn1c(-c2ccccc2)cnc1SCc1nc2ccccc2c(=O)[nH]1	428	0.8% (inactive)	-3.4% (inactive)	119	-80.8% (inactive)	109	-0.379 (inactive)	-6.5e-05 (inactive)	0.00544 (inactive)	inactive	11.1% (inactive)	-54% (inactive)
O=c1c2[nH]c3ccc(Cl)cc3c2ncn1Cc1ccccn1	302	-3.6% (inactive)	-30.4% (inactive)	83.4	-31.6% (inactive)	107	-0.392 (inactive)	-4.3e-05 (inactive)	0.00522 (inactive)	inactive	-2.53% (inactive)	5.03% (inactive)
N#CCc1ccc(NC(=O)Nc2cccc(Cl)c2)cc1	321	-8.6% (inactive)	-19.9% (inactive)	85.4	-112% (inactive)	137	-0.46 (inactive)	-5.6e-05 (inactive)	0.00505 (inactive)	inactive	-26.8% (inactive)	-62.7% (inactive)
CC1(C)CC2CC(C)(CN2S(=O)(=O)c2ccc(N)cc2)C1 (centres undefined)	613	-9.2% (inactive)	30.3% (inactive)	79.8	65.6% (inactive)	60.2	-0.374 (inactive)	-6.2e-05 (inactive)	0.00585 (inactive)	inactive	10.2% (inactive)	18.5% (inactive)
COC(=O)Nc1sccc1C(=O)Nc1sccc1C(=O)OC	330	-0.2% (inactive)	23.3% (inactive)	96.8	17.9% (inactive)	95.9	-0.431 (inactive)	-3.4e-05 (inactive)	0.00336 (inactive)	inactive	1.3% (inactive)	-4.09% (inactive)
Cc1ccc(NC(=O)CSc2nnc(-c3ccc(S(=O)(=O)N4CCOCC4)cc3)n2C)cc1	740	-0.2% (inactive)	0.9% (inactive)	87	9.3% (inactive)	111	-0.384 (inactive)	-7.3e-05 (inactive)	0.00534 (inactive)	inactive	4.24% (inactive)	4.26% (inactive)
COCCN1C=C(C(=O)OC)C(c2cc3c(cc2Br)OCO3)C(C(=O)OC)=C1	629	-7.8% (inactive)	1.1% (inactive)	112	48.4% (inactive)	46.8	-0.377 (inactive)	-6e-05 (inactive)	0.00391 (inactive)	inactive	13.3% (inactive)	20.6% (inactive)
NC(=O)c1ccsc1NC(=O)COC(=O)Cc1ccsc1	246	-18.9% (inactive)	17.1% (inactive)	81	26.2% (inactive)	75.6	-0.453 (inactive)	-4.6e-05 (inactive)	0.00509 (inactive)	inactive	9.36% (inactive)	10.7% (inactive)
COCCn1nnnc1SCC(=O)N1CCCCC1	344	1.6% (inactive)	4.1% (inactive)	102	6.2% (inactive)	121	-0.49 (inactive)	-9.6e-06 (inactive)	0.00458 (inactive)	inactive	17.3% (inactive)	14% (inactive)
CSCCC(NC(=O)CCN1C(=O)c2ccccc2C1=O)C(=O)O (centres undefined)	366	1.8% (inactive)	-10.9% (inactive)	99.7	-76.8% (inactive)	110	-0.411 (inactive)	2e-07 (inactive)	0.00495 (inactive)	inactive	15.7% (inactive)	19.3% (inactive)
O=C(NCCN1CCOCC1)c1ccc(CS(=O)(=O)Cc2ccccc2F)o1	536	-21.6% (inactive)	-10.5% (inactive)	94.3	-69.5% (inactive)	108	-0.453 (inactive)	-5.9e-05 (inactive)	0.00503 (inactive)	inactive	11.2% (inactive)	9.56% (inactive)
NS(=O)(=O)c1ccc(NC(=O)CSc2nnc(Cc3cccs3)n2-c2ccccc2)cc1	253	-10.8% (inactive)	7.5% (inactive)	73.5	-24.9% (inactive)	100	-0.45 (inactive)	-4.3e-05 (inactive)	0.00519 (inactive)	inactive	17.4% (inactive)	21.4% (inactive)
CCc1ccc2[nH]c(=O)c(C(c3nnnn3CC3CCCO3)N3CCN4CCCC4C3)cc2c1 (centres undefined)	314	12.3% (inactive)	-16.9% (inactive)	107	13.9% (inactive)	102	-0.382 (inactive)	-5.9e-05 (inactive)	0.00534 (inactive)	inactive	9.53% (inactive)	4.74% (inactive)
COc1ccccc1OCc1ccc(C(=O)N2CCN(C(=O)c3ccco3)CC2)cc1	502	-32.6% (inactive)	6% (inactive)	98.6	-92.1% (inactive)	103	-0.416 (inactive)	-3e-05 (inactive)	0.00401 (inactive)	inactive	1.91% (inactive)	18% (inactive)
CCOC(=O)c1c(N)c(C#N)nn1-c1ccccc1C(=O)OC	516	-3.6% (inactive)	30.5% (inactive)	81	-41.6% (inactive)	101	-0.364 (inactive)	-4.6e-05 (inactive)	0.00521 (inactive)	inactive	9.81% (inactive)	20.2% (inactive)
C=CCSc1nnc(-c2ccc(Cl)cc2Cl)o1	400	0.2% (inactive)	16.3% (inactive)	84.8	14.7% (inactive)	88.4	-0.373 (inactive)	-5.2e-05 (inactive)	0.00563 (inactive)	inactive	-1.24% (inactive)	-58.3% (inactive)
CCc1nnc(NC(=O)CSc2nc(-c3ccc(OC)cc3)ns2)s1	203	-10.4% (inactive)	-17.4% (inactive)	82	-32.2% (inactive)	98.7	-0.408 (inactive)	3.8e-06 (inactive)	0.00688 (inactive)	inactive	-36.8% (inactive)	-50.2% (inactive)
O=C(NCCCN1CCOCC1)c1cc(-c2ccc(Cl)cc2)on1	264	-1.8% (inactive)	-1.6% (inactive)	102	-8.4% (inactive)	113	-0.294 (inactive)	1.2e-05 (inactive)	0.00493 (inactive)	inactive	6.84% (inactive)	-3.16% (inactive)
O=C(NCC(=O)N(c1cccnc1)C(C(=O)NC1CCCCC1)c1cccnc1)c1ccco1 (centres undefined)	424	6.8% (inactive)	6.3% (inactive)	109	-37.8% (inactive)	110	-0.39 (inactive)	-5.1e-05 (inactive)	0.00388 (inactive)	inactive	9.81% (inactive)	6.29% (inactive)
Cn1c(=O)cc(SCC(=O)NCc2cccnc2)c2ccccc21	634	2.8% (inactive)	3.4% (inactive)	104	-48.7% (inactive)	110	-0.31 (inactive)	-3.9e-05 (inactive)	0.00505 (inactive)	inactive	9.23% (inactive)	9.63% (inactive)
COC(=O)CN(Cc1ccco1)S(=O)(=O)c1ccccc1	554	-13.3% (inactive)	-8.4% (inactive)	111	-9.7% (inactive)	112	-0.351 (inactive)	-5.1e-05 (inactive)	0.00494 (inactive)	inactive	7.73% (inactive)	6.21% (inactive)
